The full list was thinned out, with hits kept by preference.
Cardio protect – cardioprotection against H2O2-induced cell death, primary screen, uHTS, H9c2 cells, ATPLite luminescence. H9c2 cardiomyocytes, H2O2 injury protection, 2 h. 360,000 tested, 0.63% active. AID 588492, 2011. protection from H2O2 cell death, % at 20 µM;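 active means compounds giving at least 50% protection of heart cells from peroxide-induced death in the single-dose screen, raw or plate-pattern-corrected value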
CHOP UPR activ – activators of apoptotic CHOP UPR arm, primary screen, cell-based, CHO-CHOP luciferase reporter, luminescence, uHTS. activation, % at 10 µM. UPR activation; percent of tunicamycin response over DMSO baseline. 330,000 tested, 0.34% active. AID 449763, 2010;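 active means at 10 µM dose, activation of 40% or more, normalized to positive control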
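System: CHO-CHOP luciferase reporter cell line; amount: 500 cells/well; buffer or medium: F12 medium containing 10% fetal bovine serum; incubation: 6 h compound exposure at 37 °C after overnight seeding; measured by: luciferase luminescence after 10 min with Steady-Glo reagent; evaluation: % reporter activation, DMSO baseline versus tunicamycin full activation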
iPSC survival up – enhancers of single-cell hiPSC survival, primary screen, ATPlite luminescence | 100% = ROCK inhibitor wells, 0% = DMSO | survival enhancement, % at 20 µM | 360,000 tested, 0.044% active | AID 602274, 2012; in the data active means survival enhancement above about 18%;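 further: cells exposed to compounds for 16 hours before the ATP read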
UPR XBP1 act – activators of adaptive XBP1 UPR arm, primary screen, cell-based, CHO-XBP1 luciferase reporter, luminescence, uHTS; IRE1-XBP1 UPR activation; percent of tunicamycin response, DMSO as zero; AID 463104, 2010; activation, % at 20 µM; 330,000 tested, 0.33% active;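 active means versus positive control, 20 µM dose yields 30% or more activation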
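Assay system: CHO-XBP1 luciferase reporter cells; Schedule: 6 h treatment, 37 °C; Detection: glow luminescence from Steady-Glo reagent; Benchmarks: high control tunicamycin 10 µg/mL final, low control DMSO vehicle only.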
CHOP inh – inhibitors of CHOP promoter induction, primary screen, cell-based, unfolded protein response, luciferase reporter | CHO-K1 CHOP-promoter luciferase, tunicamycin-induced, 15-18 h | inhibition, % at 10 µM | 220,000 tested, 3.8% active | AID 2732, 2010;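 active means compounds that reduced the stress-induced luciferase reporter signal by more than about 70% of percent inhibition, limit read from the data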
XBP1 UPR conf – IRE1-XBP1 UPR arm activators, confirmation, cell-based, CHO-XBP1 luciferase reporter, luminescence, single concentration; activation, % at 20 µM; 1,000 tested, 63% active; shares compounds with UPR XBP1 act;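 active means reporter signal at least 30% of the positive control's activation in two or more of four replicate wells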
Numbers stand for hits; 0 = inactive; - = no result shown.

SMILES	Cardio protect	CHOP UPR activ	iPSC survival up	UPR XBP1 act	CHOP inh	XBP1 UPR conf
COc1cc(-c2cnc3c(NC(C)=O)cc(-c4ccccc4CN(C)C)cn23)cc(OC)c1OC	0	-	0	-	-	-
Cc1ccc(-c2ccnc(-c3ccc(O)cc3)n2)cc1	0	0	0	34	0	36
O=[N+]([O-])c1cccc(/C=C/c2ccc3cccc(O)c3n2)c1	0	0	0	98	-	158
C=CC[C@@H](CC(=O)N[C@@H](CO)Cc1ccccc1)C(=O)NC[C@@H](OC(=O)[C@@H](CC=C)Cc1ccc(F)cc1)c1ccccc1	0	0	0	31.7	-	0
CCCCNc1nc2c(c(=O)[nH]c(=O)n2C)n1CCCc1ccccc1	0	-	0	-	-	-
COc1ccc(CNC(=O)C2(C)Cc3c(-c4cccc(NC(C)=O)c4)ccnc3O2)cc1OC (stereo not given)	0	-	0	-	-	-
O=C(Nc1cccc(-c2cnc3ccccc3n2)c1)c1cccc(NC(=O)c2ccco2)c1	61	0	0	36	0	0
COc1ccc(C(=O)O/N=C/c2c(C(F)(F)F)nn(C)c2SCc2ccccc2Cl)cc1	0	0	0	61.6	0	83.3
CCOc1cc2c3c(c1)C(C)=CC(C)(C)N3C(=O)C2=O	0	0	0	41	0	32
CCCc1nc2c(C)cc(Br)cn2c1Cc1ccc(OC)cc1C	0	-	0	-	-	-
COc1ccc(CCn2c(=S)[nH]c3cc(C(=O)NCc4ccco4)ccc3c2=O)cc1OC	0	0	0	62.4	96.0	66.0
CC(C)(c1ccccc1)c1ccc(OCC(O)CNC2CCN(Cc3ccccc3)CC2)cc1 (stereo not given)	0	0	0	53.2	0	0
CCc1ccc(C(O)c2ncc(-c3ccccc3OC)[nH]2)cc1 (stereo not given)	0	-	0	-	-	-
COc1ccc(-c2nn(-c3ccccc3)cc2C(=O)N/N=C/c2ccc([N+](=O)[O-])o2)cc1	0	0	0	38	90	0
COc1ccc(S(=O)(=O)N2CCN(S(=O)(=O)c3ccc4c(c3)OCCO4)CC2)cc1	0	0	0	38	0	0
CCN(CC)C(=O)[C@H]1C[C@H](CC(=O)NCC23CC4CC(CC(C4)C2)C3)C(=O)N2CCc3c([nH]c4ccc(Cl)cc34)[C@]12C	0	0	0	0	-	-
OC(CNCC1CCCO1)Cn1c2ccc(Cl)cc2c2cc(Cl)ccc21 (stereo not given)	0	0	0	64.3	94.3	58.6
CCCCCCCCCCOC(=O)Cn1c(COc2cccc(C)c2)[n+](C)c2ccccc21	0	0	0	34	-	0
CN[C@H](CC(C)C)C(=O)N[C@H]1C(=O)N[C@@H](CC(N)=O)C(=O)N[C@H]2C(=O)N[C@H]3C(=O)N[C@H](C(=O)N[C@H](C(=O)O)c4cc(O)cc(O)c4-c4cc3ccc4O)[C@H](O)c3ccc(c(Cl)c3)Oc3cc2cc(c3O[C@@H]2O[C@H](CO)[C@@H](O)[C@H](O)[C@H]2O[C@H]2C[C@](C)(N)[C@H](O)[C@H](C)O2)Oc2ccc(cc2Cl)[C@H]1O	-	-	-	-	0	-
COc1cc([C@@H]2c3cc4c(cc3[C@@H](O)[C@H]3COC(=O)[C@H]23)OCO4)cc(OC)c1O[Si](C)(C)C(C)(C)C	0	0	0	58	87	48
Nc1cc2c(cc1Br)-c1c(C(=O)O)cccc1C2O (stereo not given)	0	-	0	-	-	-
CC(C)N=C(NS(=O)(=O)c1ccccc1)C(Cl)(Cl)Cl	0	0	0	45	0	75
Clc1ccc(C2=Nn3c(nnc3-c3cc(-c4ccccc4)n[nH]3)SC2)cc1	0	0	0	66	0	51
C[C@@H]1CCCCO[C@@H](CN(C)C(=O)CCCN(C)C)[C@@H](C)CN([C@H](C)CO)C(=O)c2cc(N(C)C)ccc2O1	0	-	0	-	-	-
N#CCC(=O)N/N=C/c1cn(Cc2cccc3ccccc23)c2ccccc12	0	0	0	130.3	0	102.7
SMILES	Cardio protect	CHOP UPR activ	iPSC survival up	UPR XBP1 act	CHOP inh	XBP1 UPR conf
COc1cc(/C=N/NC(=O)NC23CC4CC(CC(C4)C2)C3)ccc1O	0	0	0	44	-	0
O=C(Nc1nnc(-c2ccccc2Cl)s1)C1CCN(S(=O)(=O)c2ccc(Cl)cc2)CC1	0	0	0	0	0	-
CCCCCCOc1ccc(/C=c2\s/c(=C(/C#N)C(=O)NCc3ccco3)n(-c3ccccc3)c2=O)cc1	0	0	0	44.6	0	0
O=C(Nc1ccc2nn(-c3ccccc3)nc2c1)c1ccc(Br)o1	0	0	0	34.6	73.0	0
COC(=O)c1c(NC(=S)NN2CCN(C)CC2)sc2c1CCC(C)C2 (stereo not given)	0	0	0	34.3	0	0
Cc1ccc(S(=O)(=O)Nc2ccc3ccccc3c2)cc1	0	-	0	-	-	-
Cc1ccc(-n2c(SCC(=O)Nc3nccs3)nc3c(c2=O)SCC3)cc1	0	0	0	0	0	-
Cc1ccc(C(=O)Nn2c(C)nc3ccccc3c2=O)cc1C	0	0	0	0	-	-
CCc1nc2ccc(C(=O)NCCOc3ccc(OC)cc3)cn2c1N(CC)CCN(C)C	0	-	0	-	-	-
O=C1OCC2=C1C(c1ccc3c(c1)OCO3)c1cc3c(cc1O2)OCO3 (stereo not given)	0	-	0	-	-	-
Cc1ccccc1-c1noc(-c2ccc(Cl)cc2)n1	0	0	0	0	0	-
CN(C)CCCn1cnc2c(c1=N)C(c1ccccc1)c1ccc3ccccc3c1O2 (stereo not given)	0	0	0	32	-	127
CCCCS(=O)(=O)/C=C\C1C2C=CC(C2)C1S(=O)(=O)CCCC (stereo not given)	0	0	0	0	0	-
O=C(O)c1ccc(C(=O)C(=O)c2ccccc2)cc1	0	0	0	0	0	-
O=C(CN1CCCCC1)Nc1c2c(nc3ccccc13)N(c1ccccc1)CC2	0	0	0	56.2	86.0	0
Cc1ccc(-c2cc(C(F)F)nc3sc4c(=O)[nH]cnc4c23)cc1	0	0	0	44	-	0
CC1(c2nc3ccccc3[nH]2)CCC2=Nc3ccccc3CN21 (stereo not given)	-	-	0	-	-	-
O=C(CSc1cccc2cccnc12)N/N=C/c1ccc(O)cc1	0	0	0	0	0	-
Cc1ccc(Cc2c(-c3ccc(F)cc3)nc3c(C)cc(Br)cn23)cc1	0	-	0	-	-	-
CCOC(=O)c1nnn2c1nc(Nc1cccc(C(F)(F)F)c1)c1ccccc12	0	0	0	70.1	0	40.7
COC(=O)c1c(C)[nH]c(O)c1C=Nc1ccc(C(C)C)cc1	0	0	0	0	0	-
COc1cc(OC)cc(C(=O)Nc2ccc3nc4n(c(=O)c3c2)CCCCC4)c1	0	0	0	32.4	-	36.0
COC(=O)CSc1nc(N)c2c3c(sc2n1)C(c1ccccc1)SC(c1ccccc1)C3 (stereo not given)	0	0	0	38.0	0	0
COC(=O)CSc1nc(Cc2ccccc2)nc2ccccc12	0	0	0	0	0	-
